Results gathered from unrelated publications.
Compare with care: the assays were run in different laboratories.
Cell line: NCI-H522
Effect on: cell growth or viability

Compound	assay	setting	endpoint	result
COc1ccc(-c2ccc(-c3ccc(C(=N)N)nc3)s2)cc1Cl	SRB		GI50	2.1 µM
COc1ccc(C(=O)/C=C/c2cccnc2)cc1S(N)(=O)=O	SRB	10 µM	inhibition	168%
S=C([S][Au-][P+](CCCCCC[P+]([Au-][S]C(=S)n1cccn1)(c1ccccc1)c1ccccc1)(c1ccccc1)c1ccccc1)n1cccn1	SRB		GI50	1.62 µM
COc1ccc(C(=O)/C=C/c2cccc(Br)c2)cc1S(N)(=O)=O	SRB	48 h	GI50	1.6 µM
O=C1NCCc2[nH]c(-c3ccncc3)cc21			IC50	> 10 µM
CCCCc1n(Cc2ccc3ccccc3n2)cc[n+]1Cc1ccc2ccccc2n1	SRB		TGI	4.19 µM
COc1ccccc1/C=C/C(=O)c1ccc(OC)c(S(N)(=O)=O)c1	SRB	10 µM	inhibition	110%
COc1cc(-c2ccc(-c3ccc(C(=N)N)nc3)s2)cc(OC)c1OC	SRB		GI50	1.8 µM
CCc1n(Cc2ccc3ccccc3n2)cc[n+]1Cc1ccc2ccccc2c1	SRB		TGI	0.986 µM
COc1ccc(C(=O)/C=C/c2ccccc2Br)cc1S(N)(=O)=O	SRB	48 h	GI50	1.8 µM
CCCc1n(Cc2ccc3ccccc3n2)cc[n+]1Cc1ccc2ccccc2c1	SRB		TGI	1.13 µM
O=C1Nc2ccccc2C1=NNc1nnc2n1N=C(c1ccccc1)CS2	SRB	10 µM	inhibition	57%
Cc1n(Cc2ccc3ccccc3n2)cc[n+]1Cc1ccc2ccccc2c1	SRB		TGI	1.46 µM
COc1ccc(C2=Nn3c(NN=C4C(=O)Nc5ccc(Cl)cc54)nnc3SC2)cc1	SRB	10 µM	inhibition	34%
